Series [1] deals with T1, GNAQ/GNA11 (Homo sapiens) (UniProt P50148+P29992). As to the kind of experiment: Inhibition of Galphaq/11 (unknown origin) expressed in CHO cells coexpressing M1 receptor assessed as reduction in carbachol-induced IP1 accumulation at 10 uM preincubated for 1 hr followed by carbachol stimulation and measured after 1 hr by HTRF assay relative to control. The series is classed as cell-based. The note with it: time 2.0 hrs. On the technique in general: TR-FRET usually uses a lanthanide donor and a delayed reading to cut background.

The test system of series [2] is CHO. As to the kind of experiment: Induction of morphological changes in chinese hamster CHO cells overexpressing M1 receptor upto 20 uM by light microscopic analysis. The class given is cell-based, Cricetulus griseus. In a few lines:
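CHO-M₁ cells were treated with compound at 10 or 20 μM for 2 h, and changes in cell morphology were examined by microscopy.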

Series [3] concerns CHO. As to the kind of experiment: Cytotoxicity against chinese hamster CHO cells overexpressing M1 receptor assessed as cell viability upto 20 uM for 24 hrs by CCK8 assay. The class given is cell-based, Cricetulus griseus. A digest of the protocol: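 CHO cells stably expressing the M₁ receptor were treated with a range of compound concentrations for 2 h or 24 h. Viability measured by CCK-8 and given as percentage. Mean ± SD of three independent experiments.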

Series [4] deals with 921. As to the kind of experiment: Antiproliferative activity against human 92.1 cells assessed as inhibition of cell growth at 5 to 15 uM by CCK8 assay. The class given is functional, cell-based. The note with it: dose 5-15 µM, time 24-96 hrs, TDE = time-dependent effect. (Tetrazolium assays rely on reduction of a dye to a coloured formazan, in cell work by metabolically active cells.)

For series [5], the system named is MP41. As to the kind of experiment: Antiproliferative activity against human MP41 cells assessed as inhibition of cell growth at 15 to 30 uM by CCK8 assay. The note with it: dose 15-30 µM, time 24-96 hrs, TDE = time-dependent effect. The series is classed as functional, cell-based.
The test system of series [6] is 921. Briefly: Antiproliferative activity against GNAQ knock down human 92.1 cells assessed as inhibition of cell growth at 10 to 15 uM after 72 hrs by CKK8 assay. Conditions: dose 10-15 µM. The series is classed as functional.
Series [7] is described as follows: Induction of apoptosis in human 921 cells assessed as late apoptotic cells at 5 uM after 48 hrs by Annexin-V-FITC/propidium iodide staining based flow cytometry (reference value: 2.52%). The class given is functional. In general terms: In flow cytometry, cells or beads pass a laser one at a time.
Series [8] can be described thus: Induction of apoptosis in human 921 cells assessed as necrotic cells at 5 uM after 48 hrs by Annexin-V-FITC/propidium iodide staining based flow cytometry (reference value: 0.26%). The series is classed as functional.
A short description of series [9]: Induction of apoptosis in human 921 cells assessed as late apoptotic cells at 15 uM after 48 hrs by Annexin-V-FITC/propidium iodide staining based flow cytometry (reference value: 2.52%). The series is classed as functional.
Series [10] in a line: Induction of apoptosis in human MP41 cells assessed as necrotic cells at 15 uM after 48 hrs by Annexin-V-FITC/propidium iodide staining based flow cytometry (reference value: 0.11%). The series is classed as functional.
Series [11] can be described thus: Induction of apoptosis in human MP41 cells assessed as early apoptotic cells at 30 uM after 48 hrs by Annexin-V-FITC/propidium iodide staining based flow cytometry (reference value: 2.96%). The class given is functional.
For series [12], the system named is MP41. As to the kind of experiment: Inhibition of cell migration in human MP41 cells at 30 uM incubated for 48 hrs by Transwell migration assay. The class given is functional, cell-based. A digest of the protocol:
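Transwell migration: 92.1 and MP41 cells (RPMI-1640, 10% FBS) seeded 1 × 10⁴/well in upper chamber in serum-free medium, 20% FBS medium below; overnight at 37 °C, then compound for 48 h. Non-migrated cells swabbed off; lower cells crystal violet-stained 30 min, counted by light microscopy. Mean SD of three independent experiments.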

A short description of series [13]: Toxicity in nude BALB/c mouse xenografted with human MP41 cells assessed as morphological changes in heart tissue at 10 to 30 mg/kg, ip administered once daily for 21 days and measured every 3 days by HE staining based assay. The series is classed as organism-based. Conditions: in vivo, 504 h, dose 10-30 mg/kg, time 21 day. A digest of the protocol: (§1)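 Nude BALB/c mice bearing serially passaged MP41 tumour slices (tertiary recipients, n = 8/group, randomized) dosed ip daily for 21 days at 10 or 30 mg/kg/d or vehicle. Body weight monitored every 3 days. Tissues collected at sacrifice, fixed in 4% paraformaldehyde 24 h, paraffin-embedded, H&E stained, viewed at ×100.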

Series [14] can be described thus: Toxicity in nude BALB/c mouse xenografted with human MP41 cells assessed as morphological changes in liver tissue at 10 to 30 mg/kg, ip administered once daily for 21 days and measured every 3 days by HE staining based assay. The class given is organism-based. The note with it: in vivo, 504 h, dose 10-30 mg/kg, time 21 day. In a few lines:
as §1

Series [15] in a line: Toxicity in nude BALB/c mouse xenografted with human MP41 cells assessed as morphological changes in lung tissue at 10 to 30 mg/kg, ip administered once daily for 21 days and measured every 3 days by HE staining based assay. The class given is organism-based. Conditions: in vivo, 504 h, dose 10-30 mg/kg, time 21 day. In a few lines:
as §1

Series [16] concerns the target T1, GNAQ/GNA11 (Homo sapiens). As to the kind of experiment: Inhibition of Galphaq/11 in human MP41 cells assessed as reduction in ERK phosphorylation at 15 to 30 uM after 48 hrs by Western blot analysis. Conditions: dose 15-30 µM. The series is classed as cell-based. A digest of the protocol: (§2)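 92.1 and MP41 cells plated overnight, then exposed to compound 48 h. Lysed in ice-cold buffer and protein quantified by BCA. Resolved on 8−12% SDS−PAGE and transferred to PVDF. Probed for p-YAP Ser127, total YAP, p-ERK1/2 Thr202/Tyr204 and total ERK1/2, with GAPDH as loading control. ECL detection, triplicate.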

Series [17] deals with T1, GNAQ/GNA11 (Homo sapiens). Briefly: Inhibition of Galphaq/11 in human MP41 cells assessed as induction of YAP phosphorylation at 15 to 30 uM after 48 hrs by Western blot analysis. The series is classed as cell-based. Conditions: dose 15-30 µM. A digest of the protocol:
as §2

For series [18], the target named is T1, GNAQ/GNA11 (Homo sapiens). As to the kind of experiment: Inhibition of Galphaq/11 in human MP41 cells xenografted mouse tumor tissue assessed as inhibition of ERK phosphorylation at 10 to 30 mg/kg, ip administered for 21 consecutive days by Western blot analysis. Conditions: dose 10-30 mg/kg, time 21.0 day. The series is classed as organism-based. In a few lines: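 MP41 xenograft tumours from mice given 10 or 30 mg/kg/day ip for 21 consecutive days were analysed by Western blot. Probed for p-YAP, YAP, p-ERK and ERK, with GAPDH as loading control. Representative of triplicate experiments.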

A short description of series [19]: Tmax in ICR mouse at 10 mg/kg, iv measured upto 24 hrs by LC-MS/MS analysis. The class given is ADME, organism-based. The note with it: in vivo. A digest of the protocol: (§3)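 Single-dose PK in male ICR mice (n = 6): 10 mg/kg iv or 30 mg/kg po, vehicle 5% DMSO/95% saline. Blood (30 μL) by catheter at 0, 5, 15, 30 min and 1, 2, 4, 6, 8, 24 h; plasma by centrifugation, stored −80 °C, measured by LC–MS/MS. Parameters from noncompartmental analysis, mean SD.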

Series [20] is described as follows: Cmax in ICR mouse at 30 mg/kg, po measured upto 24 hrs by LC-MS/MS analysis. Also noted: route oral, dose 30 mg/kg, time <=24. Conditions: in vivo. The series is classed as ADME, organism-based. A digest of the protocol: (§4)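 Single dose in male ICR mice, 10 mg/kg iv or 30 mg/kg po, dissolved in 5% DMSO/95% saline. Blood drawn by catheter at 0, 5, 15, 30 min and 1, 2, 4, 6, 8, 24 h. Plasma spun 6800g 6 min at 2−8 °C, stored −80 °C, quantified by LC−MS/MS. Noncompartmental parameters, mean ± SD, n = 6.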

A short description of series [21]: MRT(0 to t) in ICR mouse at 10 mg/kg, iv measured upto 24 hrs by LC-MS/MS analysis. The class given is ADME, organism-based. Conditions: in vivo. In a few lines: as §3
A short description of series [22]: Volume of distribution at steady state in ICR mouse at 10 mg/kg, iv measured upto 24 hrs by LC-MS/MS analysis. The class given is ADME, organism-based. Conditions: in vivo, read-out: Vdss. A digest of the protocol: as §3
Series [23] can be described thus: Clearance in ICR mouse at 10 mg/kg, iv measured upto 24 hrs by LC-MS/MS analysis. The class given is ADME, organism-based. Conditions: in vivo. In a few lines: as §4

Activity calls are given as the source filed them. The rule behind the calls is not given here.

Usually inhibition stands for the drop in the measured response relative to a control, in per cent. In general, Tmax refers to the time at which the peak concentration occurs. One may read the Cmax as the peak of the concentration-time curve. As a reminder, the MRT last is the average time that molecules of a dose stay in the body. Usually clearance stands for the rate of elimination divided by the concentration. A higher clearance goes with efficient removal.

Regarding `CC[C@@H](C)[C@H](N)C(=O)N1CCn2cc(-c3ccccc3)nc2[C@@H]1CC1CCCCC1`, the inhibition in series [1] came to 36.5%. Moreover, the Activity result is “Non-Toxic” with CHO [2]; “Non-Toxic” in the series on CHO [3]; “Tde” in the series on 921 [4]; “Tde” in the series on MP41 [5]; 3.4% in [7]; 0.43% in [8]. The Activity is given as 6.99% in series [9]; 0.09% in [10]; 17.9% in series [11]; “Non-Toxic” in series [13]; “Non-Toxic” in series [14]; “Non-Toxic” in series [15]. In addition, the outcome with 921 [6] was inactive. Also, the inhibition result (in the series with MP41 [12]; in series [16]; in series [17]; in series [18]) was “Active” throughout. Besides, the Tmax in series [19] came to 4.8 min. Further, the Cmax in [20] is 2890 ng/mL. Further, in series [21], the MRT last at 24 h was 55.8 min. Also, the Vd in series [22] worked out at 4.53 L/kg. The compound also had a clearance in [23] of 77.9 mL/min/kg.
